Assay results as given in ChEMBL document CHEMBL1932958, “Analogs of pentamidine as potential anti-Pneumocystis chemotherapeutics” (Eur J Med Chem, 2012).

Experiments:
Pneumocystis carinii = test: Antipneumocystis activity against Pneumocystis carinii assessed as reduction of ATP level after 72 hrs by bioluminescent assay; assay type: functional, organism-based
Procedure, shortened: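 P. carinii from corticosteroid-immunosuppressed male CD rat lungs (methylprednisolone 20 mg/kg weekly, inoculated intratracheally or intranasally), cryopreserved, thawed at 37°C, 5 × 10^7 nuclei/ml in RPMI-1640 with 20% calf serum; 5% CO2, 37 °C. Screened at 100 µg/ml; titrated if ATP fell ≥50%. ATPlite luciferin-luciferase luminescence at 72 h; triplicate wells, 3 assays, two batches; IC50 by linear regression of % ATP decrease vs log concentration.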

A549 = test: Cytotoxicity against human A549 cells; assay type: cell-based
[1] = Cytotoxicity against rat L2 cells; assay type: cell-based

IC50 (Pneumocystis carinii) [µM] | Structure (SMILES) | IC50 (A549) [µg/mL] | IC50 [1] [µg/mL]
1.73 | CN(CCOc1ccc(C(=N)N)cc1)CCOc1ccc(C(=N)N)cc1.Cl.Cl | > 100 | > 100
3.41 | COc1cc(C(=N)N)ccc1OCCN(C)CCOc1ccc(C(=N)N)cc1OC.Cl.Cl | > 100 | > 100
6.26 | COc1cc(C(=N)N)cc(OC)c1OCCN(C)CCOc1c(OC)cc(C(=N)N)cc1OC.Cl.Cl | > 100 | > 100
1.99 | CN(CCCCCN(C)c1ccc(C(=N)N)cc1)c1ccc(C(=N)N)cc1.Cl.Cl | > 100 | 47.1
1.11 | Cl.Cl.N=C(N)c1ccc(NCCOCCNc2ccc(C(=N)N)cc2)cc1 | > 100 | 36.9
2.13 | Cl.Cl.N=C(N)c1ccc(OCCOCCOc2ccc(C(=N)N)cc2)cc1 | > 100 | > 100
4.21 | COc1cc(C(=N)N)ccc1OCCOCCOc1ccc(C(=N)N)cc1OC.Cl.Cl | > 100 | > 100
13 | COc1cc(C(=N)N)cc(OC)c1OCCOCCOc1c(OC)cc(C(=N)N)cc1OC.Cl.Cl | > 100 | > 100
3 | COc1cc(C(=N)N)cc(OC)c1OCCCCCOc1c(OC)cc(C(=N)N)cc1OC.Cl.Cl | > 100 | 17.8
1.18 | Cl.Cl.N=C(N)c1ccc(OCCSCCOc2ccc(C(=N)N)cc2)cc1 | > 100 | > 100
1.33 | Cl.Cl.N=C(N)c1ccc(OCCN(CCOc2ccc(C(=N)N)cc2)S(=O)(=O)c2ccccc2)cc1 | > 100 | > 100
2.66 | COc1cc(C(=N)N)ccc1OCCN(CCOc1ccc(C(=N)N)cc1OC)S(=O)(=O)c1ccccc1.Cl.Cl | > 100 | > 100
4.4 | COc1cc(C(=N)N)cc(OC)c1OCCN(CCOc1c(OC)cc(C(=N)N)cc1OC)S(=O)(=O)c1ccccc1.Cl.Cl | > 100 | > 100
3.71 | COc1cc(C(=N)N)ccc1OCCN(CCOc1ccc(C(=N)N)cc1OC)S(=O)(=O)c1ccc(NC(C)=O)cc1.Cl.Cl | > 100 | > 100
4.16 | COc1cc(C(=N)N)cc(OC)c1OCCN(CCOc1c(OC)cc(C(=N)N)cc1OC)S(=O)(=O)c1ccc(N)cc1.Cl.Cl | > 100 | > 100
2.99 | Cl.Cl.N=C(N)c1ccc(C(=O)NCCCNC(=O)c2ccc(C(=N)N)cc2)cc1 | > 100 | > 100
3.58 | Cl.Cl.N=C(N)c1ccc(C(=O)NCCCCNC(=O)c2ccc(C(=N)N)cc2)cc1 | > 100 | > 100
14.3 | Cl.Cl.N=C(N)c1ccc(C(=O)NCCCCCNC(=O)c2ccc(C(=N)N)cc2)cc1 | > 100 | > 100
9.15 | Cl.Cl.N=C(N)c1ccc(C(=O)NCCCCCCNC(=O)c2ccc(C(=N)N)cc2)cc1 | > 100 | > 100
